As usually defined, the Cmax is the peak of the concentration-time curve. A word on the inhibition in vivo: it is the percentage by which the read-out fell short of the control.

The test system of data set [1] is Mus musculus. Briefly: Toxicity in KM mouse assessed as damage to heart at 2 to 3 g/kg, administered through oral gavage after 15 days. The settings on record: in vivo, 360 h.
Data set [2] can be described thus: Ratio of FdUMP AUC (infinity) in Sprague-Dawley rat liver to FDUR AUC (infinity) in Sprague-Dawley rat plasma at 52.17 mg/kg administered through oral gavage. In kind it is ADME, organism-based. The settings on record: in vivo. In short, it runs like this:
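Male Sprague-Dawley rats (220 20 g), single gavage of 0.096 mmol/kg prodrug in 20% hydroxypropyl-β-cyclodextrin. Blood by cardiac puncture under isoflurane and liver at 0.25–24 h, n = 3 per time point. Liver freeze-clamped and homogenized in 20 mM EDTA-K2/70% MeOH. FdUMP (liver) and FDUR (plasma) by HPLC-MS/MS, negative ESI. Index = AUC(inf) liver FdUMP / AUC(inf) plasma FDUR.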

For data set [3], the system named is Plasma. Briefly: AUC (infinity) in Sprague-Dawley rat plasma assessed as (S)-2-((R)-(((2R,3S,5R)-5-(5-fluoro-2,4-dioxo-3,4-dihydropyrimidin-1(2H)-yl)-3-hydroxytetrahydrofuran-2-yl)methoxy)(2-methylbenzyloxy)phosphorylamino)propanoate formation at 52.17 mg/kg administered through oral gavage measured up to 24 hrs by HPLC-MS/MS analysis. The note with it: in vivo. Further details: dose 52.17 mg/kg, time infinity, route oral. In kind it is ADME, organism-based. In short, it runs like this:
(§1)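 Male Sprague-Dawley rats (220 ± 20 g), single gavage of 0.096 mmol/kg. FDUR was dosed in H2O; the prodrugs were dosed in 20% hydroxypropyl-β-cyclodextrin. n = 3 per time point, sampled at 0.25–24 h. Plasma (EDTA-K2, cardiac puncture) and freeze-clamped liver were homogenized in 20 mM EDTA-K2/70% MeOH. Analytes measured by HPLC-MS/MS in ESI negative mode.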

The subject of data set [4] is Plasma. Briefly: Drug metabolism in Sprague-Dawley rat plasma assessed as o-methylhippuric acid formation. In kind it is ADME, cell-free.
For data set [5], the system named is Liver. Briefly: AUC (infinity) in Sprague-Dawley rat liver assessed as (S)-2-((R)-(((2R,3S,5R)-5-(5-fluoro-2,4-dioxo-3,4-dihydropyrimidin-1(2H)-yl)-3-hydroxytetrahydrofuran-2-yl)methoxy)(2-methylbenzyloxy)phosphorylamino)propanoate formation at 52.17 mg/kg administered through oral gavage measured up to 24 hrs by HPLC-MS/MS analysis. It is filed as ADME, organism-based. Further details: dose 52.17 mg/kg, route oral, time infinity. The settings on record: in vivo. In short, it runs like this:
as §1

In data set [6] the test system is Mus musculus. The experiment in a line: Toxicity in KM mouse assessed as damage to lung at 2 to 3 g/kg, administered through oral gavage after 15 days. The settings on record: in vivo, 360 h.
Data set [7] can be described thus: Ratio of metabolite A AUC (infinity) in Sprague-Dawley rat liver to (S)-2-((R)-(((2R,3S,5R)-5-(5-fluoro-2,4-dioxo-3,4-dihydropyrimidin-1(2H)-yl)-3-hydroxytetrahydrofuran-2-yl)methoxy)(2-methylbenzyloxy)phosphorylamino)propanoate AUC (infinity) in Sprague-Dawley rat plasma at 52.17 mg/kg administered through oral gavage. It is filed as ADME, organism-based. The note with it: in vivo.

Data set [8] relates to Liver. Briefly: Drug metabolism in Sprague-Dawley rat liver S9 fraction assessed as (S)-2-((R)-(((2R,3S,5R)-5-(5-fluoro-2,4-dioxo-3,4-dihydropyrimidin-1(2H)-yl)-3-hydroxytetrahydrofuran-2-yl)methoxy)(2-methylbenzyloxy)phosphorylamino)propanoate formation at 20 ug/mL after 20 mins by HPLC-MS/MS analysis in absence of NADPH. It is filed as ADME. The settings on record: s9, 20 min. In a few lines:
(§2)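 Rat liver S9 (10 mg/mL) incubated with compound at 20 μg/mL. Parent, intermediate A and FdUMP followed over time by HPLC-MS/MS. Negative control run without NADPH.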

Data set [9] concerns Liver. The experiment in a line: Cmax in Sprague-Dawley rat liver assessed as FDUR formation at 52.17 mg/kg administered through oral gavage measured up to 24 hrs by HPLC-MS/MS analysis. It is filed as ADME, organism-based. Further details: dose 52.17 mg/kg, route oral. The note with it: in vivo. In a few lines:
as §1

The subject of data set [10] is H22. Briefly: Antitumor activity against mouse H22 cells implanted in KM mouse assessed as tumor growth inhibition at 65 mg/kg administered daily through oral gavage after 8 days. It is filed as functional. The settings on record: 192 h. In short, it runs like this:
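Syngeneic H22 hepatoma: 2 × 10⁶ cells injected s.c. in the axilla (0.9% saline) of female KM mice, n = 10 per group. From day 2, daily oral gavage for 8 days. Test agent given in 35% PEG400; sorafenib suspended in 0.5% CMC-Na. Tumor weight taken on day 8; inhibition rate calculated versus the vehicle group.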

In data set [11] the test system is Mus musculus. Briefly: Toxicity in KM mouse implanted with mouse H22 cells assessed as body weight level at 65 mg/kg administered daily through oral gavage after 8 days (reference value: 21.7 to 22.3 g). In kind it is organism-based. The settings on record: in vivo, 192 h.
Data set [12] has as its system Liver. The experiment in a line: Drug metabolism in Sprague-Dawley rat liver S9 fraction assessed as FdUMP formation at 20 ug/mL after 20 mins by HPLC-MS/MS analysis in absence of NADPH. It is filed as ADME. The settings on record: s9, 20 min. In a few lines:
as §2

In data set [13] the test system is Mus musculus. The experiment in a line: Toxicity in KM mouse assessed as weight loss at 2 to 3 mg/kg, administered through oral gavage after 1 to 5 days. The note with it: in vivo, in the assay text read “2 to 3 g/kg” for “2 to 3 mg/kg”. It is filed as organism-based. In a few lines: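 Female KM mice (20 2 g), fasted overnight, 5 per group. Single oral gavage at 2 or 3 g/kg in 57% hydroxypropyl-β-cyclodextrin. Watched continuously for 4 h, intermittently to 24 h, then occasionally to day 15 for weight, appetite and behaviour. Mean body weight change tracked days 1–15. Organs examined macroscopically at sacrifice on day 15.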

In data set [14] the test system is Liver. The experiment in a line: AUC (infinity) in Sprague-Dawley rat liver assessed as FdUMP formation at 52.17 mg/kg administered through oral gavage measured up to 24 hrs by HPLC-MS/MS analysis. In kind it is ADME, organism-based. Further details: dose 52.17 mg/kg, route oral, time infinity. The note with it: in vivo. In a few lines:
as §1

Take `Cc1ccccc1CO[P@](=O)(N[C@@H](C)C(=O)OC(C)C)OC[C@H]1O[C@@H](n2cc(F)c(=O)[nH]c2=O)C[C@@H]1O`: the Activity entry was “Non-toxic” in data set [1], “Non-toxic” in data set [6], 25.9 g in data set [11] and “Non-toxic” in data set [13]. Also, the results for the “Ratio AUC” value in data set [2] and in data set [7] were 20.9 and 17.4, respectively. Further, the AUC in data set [3] stood at 316 ng·h/mL; in [5], 5509 ng·h/g; in [14], 543 ng·h/g. Besides, the Drug metabolism entry in [4] is reported as “metabolite_detected”; in data set [8], “metabolite_detected”; in data set [12], “metabolite_notdetected”. Moreover, the Cmax in [9] is reported as 747 ng/g. In addition, the inhibition in vivo at 65 mg/kg in [10] is 44.2%.
